Nine compounds from ChEMBL document CHEMBL1150633, “In vitro cytotoxic activity of phenanthroindolizidine alkaloids from Cynanchum vincetoxicum and Tylophora tanakae against drug-sensitive and multidrug-resistant cancer cells” (J Nat Prod, 2002) can be followed below.

Broadly, the IC50 is the point on the concentration scale where inhibition reaches its midpoint. Read a high IC50 as weaker potency.

Some results are limits rather than exact numbers.

Assay [1] in a line: Cytotoxicity against multidrug-resistant human KBV1 cells by MTS/PMS assay. It is filed as functional, cell-based. Conditions: KB-V1. The method in brief: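 Mycoplasma-free KB-V1 carcinoma cells, selected from KB-3-1 for vinblastine resistance and obtained from the NCI Laboratory of Cell Biology. They show a full multidrug-resistance phenotype including P-170 glycoprotein efflux pump expression. Cytotoxicity expressed as IC50.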

Assay [2] can be described thus: Cytotoxicity against drug-sensitive human KB-3-1 cells by MTS/PMS assay.
Assay [3] can be described thus: Resistance index, ratio for IC50 for multidrug-resistant human KBV1 cells to IC50 for drug-sensitive human KB-3-1 cells.

Regarding `COc1ccc(C2=C(c3ccc(OC)c(OC)c3)C[C@H]3CCCN3C2)cc1`, the figures for the IC50 in assay [1] and in assay [2] were 2440 nM and 2630 nM, respectively.
Take `COc1ccc(C2=C(c3ccc(O)cc3)CN3CCC[C@@H]3C2)cc1OC`: the results for the half-maximal inhibitory concentration (IC50) in assay [1] and in assay [2] were 425 nM and 403 nM, respectively.
With `COc1cc2c3c(c4ccc(O)cc4c2cc1OC)CN1CCC[C@@H]1C3`, the IC50 in assay [1] was found to be 10 nM; in assay [2] it was 7 nM.
Consider `COc1cc2c(cc1O)c1c(c3cc(OC)c(OC)cc32)C[C@H]2CCCN2C1`, for which the IC50 was determined as 17 nM in assay [1] and 15 nM in assay [2].
The like results for `COc1cc2c3c(c4ccc(OC)c(OC)c4c2cc1OC)C[C@@H]1CCCN1C3` were, in that order, 54 nM and 43 nM.
As for `COc1ccc2c3c(c4cc(OC)c(OC)cc4c2c1)C[C@H]1CCCN1C3` [(-)-ANTOFINE], the IC50 in assay [1] turned out to be 14 nM; in assay [2] it was 16 nM.
For the compound `COC(=O)c1ccccc1-c1c2ccc(=N)cc-2oc2cc(N)ccc12.Cl` [RHODAMINE123], the values for the IC50 in assay [1] and in assay [2] were above 500000 nM and 2200 nM, respectively. In assay [3], the “Ratio IC50” value is above 225.
`COc1cc2c3c(c4cc(OC)c(OC)cc4c2cc1OC)CN1CCC[C@@H]1C3` [TYLOPHORINE]: the IC50 in assay [1] amounted to 173 nM; in assay [2], 214 nM.
As for `CC[C@]1(O)C[C@@H]2CN(CCc3c([nH]c4ccccc34)[C@@](C(=O)OC)(c3cc4c(cc3OC)N(C)[C@H]3[C@@](O)(C(=O)OC)[C@H](OC(C)=O)[C@]5(CC)C=CCN6CC[C@]43[C@@H]65)C2)C1` [VINBLASTINE], the “Ratio IC50” value in assay [3] was 210.
